Measurements: ChEMBL document CHEMBL1649247, “Fluoroquinolone resistance in Mycobacterium tuberculosis and mutations in gyrA and gyrB” (2009)
In brackets after ≈: the same amount, converted by molar mass. Activity calls are given as the source filed them. No cut-off for these calls is given here.

Columns and labels:
[1] = system: Mycobacterium tuberculosis; test: Antimycobacterial activity against Mycobacterium tuberculosis 00-0715 harboring gyrA Ala90Val mutant gene assessed as microbial susceptibility by agar proportion method; type: functional, organism-based
Outline: (§1)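 Clinical isolates freshly subcultured on Löwenstein-Jensen medium, held at 37°C no longer than 4 weeks. Fluoroquinolone stocks 1 mg/ml in 0.1 N NaOH, filter sterilized, kept at −20°C under 2 months. Standard proportion method on 7H11 agar; breakpoints 2 mg/liter ofloxacin, 0.5 mg/liter moxifloxacin and gatifloxacin; scored susceptible or resistant.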

[2] = system: Mycobacterium tuberculosis; test: Antimycobacterial activity against multidrug-resistant Mycobacterium tuberculosis 08-0777 assessed as microbial susceptibility by agar proportion method; type: functional, organism-based
Outline: (§2)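 Clinical isolates freshly subcultured on Löwenstein-Jensen medium at 37°C for no more than 4 weeks. Susceptibility by standard proportion method on 7H11 agar at breakpoints of 2 mg/liter ofloxacin and 0.5 mg/liter moxifloxacin and gatifloxacin. Drug stocks 1 mg/ml in 0.1 N NaOH, filter sterilized, held at −20°C under 2 months. Isolates scored susceptible or resistant.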

[3] = system: Mycobacterium tuberculosis; test: Antimycobacterial activity against multidrug-resistant Mycobacterium tuberculosis 01-2230 harboring gyrA Asp94Gly mutant gene assessed as microbial susceptibility by agar proportion method; type: functional, organism-based; outline: as §1
[4] = system: Mycobacterium tuberculosis; test: Antimycobacterial activity against multidrug-resistant Mycobacterium tuberculosis 08-0797 harboring gyrA Ala90Val mutant gene assessed as microbial susceptibility by agar proportion method; type: functional, organism-based; outline: as §2
[5] = system: Mycobacterium tuberculosis; test: Antimycobacterial activity against multidrug-resistant Mycobacterium tuberculosis 03-0738 harboring gyrA Ala90Val mutant gene assessed as microbial susceptibility by agar proportion method; type: functional, organism-based; outline: as §2
[6] = system: Mycobacterium tuberculosis; test: Antimycobacterial activity against Mycobacterium tuberculosis 08-0769 harboring gyrA putative promoter mutant gene assessed as microbial susceptibility by agar proportion method; type: functional, organism-based; outline: as §1
[7] = system: Mycobacterium tuberculosis; test: Antimycobacterial activity against multidrug-resistant Mycobacterium tuberculosis 08-0757 harboring gyrA Ala90Val mutant gene by resazurin microtiter assay; type: functional
Outline: (§3)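 MIC was read by resazurin microtiter assay against ofloxacin, moxifloxacin and gatifloxacin. Isolates were used as fresh Löwenstein-Jensen subcultures kept at 37°C for no longer than 4 weeks.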

[8] = system: Mycobacterium tuberculosis; test: Antimycobacterial activity against Mycobacterium tuberculosis 02-1975 harboring gyrA Asp94Gly mutant gene assessed as microbial susceptibility by agar proportion method; type: functional, organism-based; outline: as §1
[9] = system: Mycobacterium tuberculosis; test: Antimycobacterial activity against multidrug-resistant Mycobacterium tuberculosis 08-0797 harboring gyrA Ala90Val mutant gene by resazurin microtiter assay; type: functional; outline: as §3
[10] = system: Mycobacterium tuberculosis; test: Antimycobacterial activity against multidrug-resistant Mycobacterium tuberculosis 08-0791 harboring gyrA Ala90Val mutant gene assessed as microbial susceptibility by agar proportion method; type: functional, organism-based; outline: as §2
[11] = system: Mycobacterium tuberculosis; test: Antimycobacterial activity against multidrug-resistant Mycobacterium tuberculosis 08-0777 by resazurin microtiter assay; type: functional; outline: as §3
[12] = system: Mycobacterium tuberculosis; test: Antimycobacterial activity against multidrug-resistant Mycobacterium tuberculosis 08-0821 harboring gyrA Asp94Tyr mutant gene by resazurin microtiter assay; type: functional; outline: as §3
[13] = system: Mycobacterium tuberculosis; test: Antimycobacterial activity against multidrug-resistant Mycobacterium tuberculosis 08-0790 harboring gyrA Ala90Val mutant gene by resazurin microtiter assay; type: functional; outline: as §3
[14] = system: Mycobacterium tuberculosis; test: Antimycobacterial activity against multidrug-resistant Mycobacterium tuberculosis 01-2614 harboring gyrA Asp94Gly mutant gene by resazurin microtiter assay; type: functional
Outline: (§4)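 Isolates taken from fresh Löwenstein-Jensen subcultures grown at 37°C for at most 4 weeks. Drug stocks 1 mg/ml in 0.1 N NaOH, filter sterilized, stored at −20°C less than 2 months. MIC read by resazurin microtiter assay following a previously described protocol.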

[15] = system: Mycobacterium tuberculosis; test: Antimycobacterial activity against multidrug-resistant Mycobacterium tuberculosis 04-0519 harboring gyrA Ala90Val and Asp94Asn mutant gene by resazurin microtiter assay; type: functional; outline: as §3
[16] = system: Mycobacterium tuberculosis; test: Antimycobacterial activity against multidrug-resistant Mycobacterium tuberculosis 08-0785 harboring gyrA Ala90Val mutant gene by resazurin microtiter assay; type: functional; outline: as §3
[17] = system: Mycobacterium tuberculosis; test: Antimycobacterial activity against Mycobacterium tuberculosis 08-0769 harboring gyrA putative promoter mutant gene by resazurin microtiter assay; type: functional; outline: as §4
[18] = system: Mycobacterium tuberculosis; test: Antimycobacterial activity against multidrug-resistant Mycobacterium tuberculosis 02-1234 harboring gyrA Asn533Thr gyrB mutant gene assessed as microbial susceptibility by agar proportion method; type: functional, organism-based; outline: as §1
[19] = system: Mycobacterium tuberculosis; test: Antimycobacterial activity against multidrug-resistant Mycobacterium tuberculosis 08-0744 harboring gyrA Asp94Tyr mutant gene by resazurin microtiter assay; type: functional; outline: as §3
[20] = system: Mycobacterium tuberculosis; test: Antimycobacterial activity against multidrug-resistant Mycobacterium tuberculosis 08-0791 harboring gyrA Ala90Val mutant gene by resazurin microtiter assay; type: functional; outline: as §3
[21] = system: Mycobacterium tuberculosis; test: Antimycobacterial activity against multidrug-resistant Mycobacterium tuberculosis 01-1647 harboring gyrA Ala90Val mutant gene by resazurin microtiter assay; type: functional; outline: as §4
[22] = system: Mycobacterium tuberculosis; test: Antimycobacterial activity against Mycobacterium tuberculosis 08-0815 harboring gyrA Thr80Ala and Ala90Gly mutant gene by resazurin microtiter assay; type: functional; outline: as §4
[23] = system: Mycobacterium tuberculosis; test: Antimycobacterial activity against Mycobacterium tuberculosis 00-0715 harboring gyrA Ala90Val mutant gene by resazurin microtiter assay; type: functional; outline: as §4
[24] = system: Mycobacterium tuberculosis; test: Antimycobacterial activity against multidrug-resistant Mycobacterium tuberculosis 01-2834 by agar proportion method; type: functional, organism-based; outline: as §1
[25] = system: Mycobacterium tuberculosis; test: Antimycobacterial activity against multidrug-resistant Mycobacterium tuberculosis 01-2230 harboring gyrA Asp94Gly mutant gene by resazurin microtiter assay; type: functional; outline: as §4
[26] = system: Mycobacterium tuberculosis; test: Antimycobacterial activity against multidrug-resistant Mycobacterium tuberculosis 01-0172 harboring gyrA Asp94Ala mutant gene assessed as microbial susceptibility by agar proportion method; type: functional, organism-based; outline: as §1
[27] = system: Mycobacterium tuberculosis; test: Antimycobacterial activity against multidrug-resistant Mycobacterium tuberculosis 08-0757 harboring gyrA Ala90Val mutant gene assessed as microbial susceptibility by agar proportion method; type: functional, organism-based; outline: as §2
[28] = system: Mycobacterium tuberculosis; test: Antimycobacterial activity against multidrug-resistant Mycobacterium tuberculosis 08-0794 harboring gyrA Thr80Ala mutant gene by resazurin microtiter assay; type: functional; outline: as §3
[29] = system: Mycobacterium tuberculosis; test: Antimycobacterial activity against multidrug-resistant Mycobacterium tuberculosis 01-2614 harboring gyrA Asp94Gly mutant gene assessed as microbial susceptibility by agar proportion method; type: functional, organism-based; outline: as §1
[30] = system: Mycobacterium tuberculosis; test: Antimycobacterial activity against multidrug-resistant Mycobacterium tuberculosis 01-0930 harboring gyrA Ala90Val mutant gene assessed as microbial susceptibility by agar proportion method; type: functional, organism-based; outline: as §1
[31] = system: Mycobacterium tuberculosis; test: Antimycobacterial activity against multidrug-resistant Mycobacterium tuberculosis 02-0319 harboring gyrA Asp94Ala mutant gene assessed as microbial susceptibility by agar proportion method; type: functional, organism-based; outline: as §1

What does the source list for `CC1COc2c(N3CCN(C)CC3)c(F)cc3c(=O)c(C(=O)O)cn1c23` (stereo unspecified) [OFLOXACIN]?
Activity [1]: inactive; Activity [2]: Active; Activity [3]: inactive; Activity [4]: inactive; Activity [5]: inactive; Activity [6]: Active; MIC [7]: 8 µg/mL (≈ 22.1 µM); Activity [8]: inactive; MIC [9]: 4 µg/mL (≈ 11.1 µM); Activity [10]: inactive; MIC [11]: 0.5 µg/mL (≈ 1.38 µM); MIC [12]: 8 µg/mL (≈ 22.1 µM); MIC [13]: 4 µg/mL (≈ 11.1 µM); MIC [14]: 16 µg/mL (≈ 44.3 µM); MIC [15]: >32 µg/mL; MIC [16]: 8 µg/mL (≈ 22.1 µM); MIC [17]: 1 µg/mL (≈ 2.77 µM); Activity [18]: Active; MIC [19]: 8 µg/mL (≈ 22.1 µM); MIC [20]: 4 µg/mL (≈ 11.1 µM); MIC [21]: 4 µg/mL (≈ 11.1 µM); MIC [22]: <=0.25 mg/L; MIC [23]: 4 µg/mL (≈ 11.1 µM); Activity [24]: inactive; MIC [25]: 8 µg/mL (≈ 22.1 µM); Activity [26]: inactive; Activity [27]: inactive; MIC [28]: 0.5 µg/mL (≈ 1.38 µM); Activity [29]: inactive; Activity [30]: inactive; Activity [31]: inactive

Which Activity [1] does the source give for `COc1c(N2CCNC(C)C2)c(F)cc2c(=O)c(C(=O)O)cn(C3CC3)c12` (stereo unspecified) [GATIFLOXACIN] here?
Its Activity is “inactive”.

And the Activity [2]?
Its Activity is “Active”.

And the Activity [3]?
The Activity was “inactive”.

What about the Activity [4] of the same compound?
Its Activity is “inactive”.

What about the Activity [5] of the same compound?
The Activity was “inactive”.

What about the Activity [6] of the same compound?
Its Activity is “Active”.

What about the MIC [7] of the same compound?
The MIC was 1 µg/mL (≈ 2.66 µM).

And the Activity [8]?
The Activity was “inactive”.

And the MIC [9]?
Its MIC is 0.5 µg/mL (≈ 1.33 µM).

And the Activity [10]?
The Activity was “inactive”.

What about the MIC [11] of the same compound?
Its MIC is ≤ 0.062 µg/mL.

What about the MIC [12] of the same compound?
Its MIC is 1 µg/mL (≈ 2.66 µM).

And the MIC [13]?
The MIC was 0.5 µg/mL (≈ 1.33 µM).

What about the MIC [14] of the same compound?
The MIC was 1 µg/mL (≈ 2.66 µM).

What about the MIC [15] of the same compound?
The MIC was >4 µg/mL.

What about the MIC [16] of the same compound?
The MIC was 1 µg/mL (≈ 2.66 µM).

What about the MIC [17] of the same compound?
Its MIC is 0.125 µg/mL (≈ 0.333 µM).

What about the Activity [18] of the same compound?
The Activity was “inactive”.

And the MIC [19]?
Its MIC is 1 µg/mL (≈ 2.66 µM).

What about the MIC [20] of the same compound?
The MIC was 0.25 µg/mL (≈ 0.666 µM).

What about the MIC [21] of the same compound?
The MIC was 0.5 µg/mL (≈ 1.33 µM).

And the MIC [22]?
Its MIC is “<=0.062 mg/L”.

What about the MIC [23] of the same compound?
The MIC was 0.5 µg/mL (≈ 1.33 µM).

And the Activity [24]?
The Activity was “inactive”.

And the MIC [25]?
Its MIC is 1 µg/mL (≈ 2.66 µM).

And the Activity [26]?
The Activity was “inactive”.

And the Activity [27]?
Its Activity is “inactive”.

And the MIC [28]?
Its MIC is “<=0.062 mg/L”.

What about the Activity [29] of the same compound?
The Activity was “inactive”.

And the Activity [30]?
The Activity was “inactive”.

And the Activity [31]?
Its Activity is “inactive”.

Which results are given for `COc1c(N2C[C@@H]3CCCN[C@@H]3C2)c(F)cc2c(=O)c(C(=O)O)cn(C3CC3)c12` [MOXIFLOXACIN]?
Activity [1]: inactive; Activity [2]: Active; Activity [3]: inactive; Activity [4]: inactive; Activity [5]: inactive; Activity [6]: Active; Activity [8]: inactive; MIC [9]: 1 µg/mL (≈ 2.49 µM); Activity [10]: inactive; MIC [11]: ≤ 0.125 µg/mL; MIC [12]: 4 µg/mL (≈ 9.96 µM); MIC [13]: 1 µg/mL (≈ 2.49 µM); MIC [14]: 2 µg/mL (≈ 4.98 µM); MIC [15]: >8 µg/mL; MIC [16]: 2 µg/mL (≈ 4.98 µM); MIC [17]: <=0.125 mg/L; Activity [18]: inactive; MIC [20]: 0.5 µg/mL (≈ 1.25 µM); MIC [21]: 0.5 µg/mL (≈ 1.25 µM); MIC [22]: <=0.125 mg/L; MIC [23]: 0.5 µg/mL (≈ 1.25 µM); Activity [24]: inactive; MIC [25]: 2 µg/mL (≈ 4.98 µM); Activity [26]: inactive; Activity [27]: inactive; MIC [28]: <=0.125 mg/L; Activity [29]: inactive; Activity [30]: inactive; Activity [31]: inactive
